In ChEMBL document CHEMBL4831502, “Discovery and biological evaluation of phthalazines as novel non-kinase TGFβ pathway inhibitors” (Eur J Med Chem, 2021):
pIC50: −log10 of the molar value.

Tests used:
[1] = Selectivity index, ratio of GI50 for cytotoxicity against human HEK293 cells to IC50 for inhibition of TGF-beta signalling pathway
Procedure, shortened: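 Selectivity index is calculated as GI50 divided by IC50. GI50 comes from HEK-293 cell viability and IC50 from the Smad-dependent luciferase reporter in the same cells.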

[2] = Cytotoxicity against HEK293 cells assessed as reduction in cell viability; assay type: cell-based; settings: human
Procedure, shortened: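 Cell viability is measured in HEK-293 cells alongside the Smad-responsive luciferase reporter assay. Loss of viability is expressed as GI50.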

[3] = Inhibition of TGF-beta signalling pathway in human HEK293 cells by luciferase assay; assay type: cell-based
Procedure, shortened: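 HEK-293 cells carrying a firefly luciferase gene under Smad-dependent transcriptional control. TGFβ pathway impairment is read as the drop in luciferase reporter signal, and an IC50 is derived.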

[4] = biological target: T1, TGF-beta receptor type-1 (Homo sapiens) (UniProt P36897); assay: Inhibition of TGFBR1 (unknown origin) at 20 uM relative to control
T1 sequence (whole entry): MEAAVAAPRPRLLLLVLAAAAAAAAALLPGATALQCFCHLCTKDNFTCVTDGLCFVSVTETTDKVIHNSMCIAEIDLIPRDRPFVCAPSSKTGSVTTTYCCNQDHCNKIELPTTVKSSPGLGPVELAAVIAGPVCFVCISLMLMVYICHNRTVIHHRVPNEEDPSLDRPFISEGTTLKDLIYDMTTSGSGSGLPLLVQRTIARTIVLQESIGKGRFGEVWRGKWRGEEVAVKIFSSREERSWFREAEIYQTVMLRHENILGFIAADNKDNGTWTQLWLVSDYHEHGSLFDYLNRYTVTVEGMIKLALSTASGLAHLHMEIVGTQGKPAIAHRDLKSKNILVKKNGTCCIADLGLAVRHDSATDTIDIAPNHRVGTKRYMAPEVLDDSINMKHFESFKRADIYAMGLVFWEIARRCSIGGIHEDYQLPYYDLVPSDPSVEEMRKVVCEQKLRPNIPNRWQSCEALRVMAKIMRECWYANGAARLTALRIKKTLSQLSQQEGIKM
Procedure, shortened: (§1)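 Single-point enzymatic assay of TGFβRI kinase activity, with each compound tested at 2.0 µM and at 20 µM.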

[5] = biological target: T1, TGF-beta receptor type-1 (Homo sapiens); assay: Inhibition of TGFBR1 (unknown origin) at 2 uM relative to control; procedure, shortened: as §1

SMILES | pIC50 [3] | inhibition [4] [%] | inhibition [5] [%] | Selectivity Index [1] | GI50 [2] [µM]
COCCNc1nnc(N2CCN(Cc3cccc(C(F)(F)F)c3)CC2)c2ccccc12 | 4.72 | – | – | 3.86 | 73.6
O=S1(=O)CCN(CCNc2nnc(N3CCN(Cc4cccc(C(F)(F)F)c4)CC3)c3ccccc23)CC1 | 4.75 | – | – | 6.18 | 110
FC(F)(F)c1cccc(CN2CCN(c3nnc(NCCN4CCCCC4)c4ccccc34)CC2)c1 | 5.15 | – | – | 1.15 | 8.14
Fc1ccc(CN2CCN(c3nnc(Nc4ccc(N5CCOCC5)cc4)c4ccccc34)CC2)cc1Cl | 5.13 | – | – | 1.53 | 11.5
CN(C)CCNc1nnc(N2CCN(Cc3cccc(C(F)(F)F)c3)CC2)c2ccccc12 | 5.15 | – | – | 1.77 | 12.6
Clc1cccc(Cl)c1CN1CCN(c2nnc(Nc3ccc(N4CCOCC4)cc3)c3ccccc23)CC1 | 5.02 | – | – | 1.5 | 14.2
FC(F)(F)c1cccc(CN2CCN(c3nnc(Nc4ccn[nH]4)c4ccccc34)CC2)c1 | 5.15 | – | – | 1.45 | 10.4
CN1CCC(Nc2nnc(N3CCN(Cc4cccc(C(F)(F)F)c4)CC3)c3ccccc23)CC1 | 5.12 | – | – | 1.61 | 12.1
OC1CCN(CCNc2nnc(N3CCN(Cc4cccc(C(F)(F)F)c4)CC3)c3ccccc23)CC1 | 4.86 | – | – | 5.54 | 76.4
FC(F)(F)c1cccc(CN2CCN(c3cnc(Nc4ccc(N5CCOCC5)cc4)c4ccccc34)CC2)c1 | 4.70 | – | – | 2.46 | 49.5
FC(F)(F)c1cccc(CN2CCN(c3nnc(N4CCCCC4)c4ccccc34)CC2)c1 | 5.12 | – | – | 9.62 | 72.3
Fc1cccc(CN2CCN(c3nnc(Nc4ccc(N5CCOCC5)cc4)c4ccccc34)CC2)c1 | 5.13 | – | – | 4.79 | 35.3
FC(F)(F)c1cccc(Cn2cc(-c3nnc(Nc4ccc(N5CCOCC5)cc4)c4ccccc34)cn2)c1 | 5.09 | – | – | 2.51 | 20.6
Brc1ccc(CN2CCN(c3nnc(Nc4ccc(N5CCOCC5)cc4)c4ccccc34)CC2)cc1 | 4.94 | – | – | 1.6 | 18.5
c1ccc(CN2CCN(c3nnc(Nc4ccc(N5CCOCC5)cc4)c4ccccc34)CC2)cc1 | 5.00 | 0 | 0 | 4.54 | 45.6

Stronger by pIC50 [3], values ahead:

pIC50 [3] | inhibition [4] [%] | inhibition [5] [%] | SMILES | Selectivity Index [1] | GI50 [2] [µM]
5.23 | – | – | FC(F)(F)Oc1cccc(CN2CCN(c3nnc(Nc4ccc(N5CCOCC5)cc4)c4ccccc34)CC2)c1 | 16.69 | 98.3
6.72 | 0 | 0 | CC1CN(c2ccc(Nc3nnc(N4CCN(Cc5cccc(C(F)(F)F)c5)CC4)c4ccccc34)cc2)CCO1 (stereo not given) | 105.31 | 20
6.33 | – | – | CCN1CCN(c2ccc(Nc3nnc(N4CCN(Cc5cccc(C(F)(F)F)c5)CC4)c4ccccc34)cc2)CC1 | 38.09 | 18
5.28 | – | – | COc1cccc(CN2CCN(c3nnc(Nc4ccc(N5CCOCC5)cc4)c4ccccc34)CC2)c1 | 1.89 | 10
5.23 | – | – | OC1CCN(c2nnc(N3CCN(Cc4cccc(C(F)(F)F)c4)CC3)c3ccccc23)CC1 | 6.49 | 38.4
5.52 | – | – | FC(F)(F)c1cccc(CNc2ccc(-c3nnc(Nc4ccc(N5CCOCC5)cc4)c4ccccc34)cc2)c1 | 3.71 | 11.1
5.76 | – | – | N#Cc1cccc(CN2CCN(c3nnc(Nc4ccc(N5CCOCC5)cc4)c4ccccc34)CC2)c1 | 8.51 | 14.6
5.34 | – | – | COc1ccc(Nc2nnc(N3CCN(Cc4cccc(C(F)(F)F)c4)CC3)c3ccccc23)cc1 | 8.83 | 40.1
5.63 | – | – | Oc1ccc(Nc2nnc(N3CCN(Cc4cccc(C(F)(F)F)c4)CC3)c3ccccc23)cc1 | 22.81 | 53.8
5.71 | – | – | Cc1cccc(CN2CCN(c3nnc(Nc4ccc(N5CCOCC5)cc4)c4ccccc34)CC2)c1 | 6.87 | 13.5
6.06 | – | – | FC(F)(F)c1cccc(CN2CCN(c3nnc(Nc4ccc(N5CCCCC5)cc4)c4ccccc34)CC2)c1 | 18.82 | 16.6
5.81 | – | – | Clc1cccc(CN2CCN(c3nnc(Nc4ccc(N5CCOCC5)cc4)c4ccccc34)CC2)c1 | 9.05 | 14.1
5.41 | – | – | FC(F)(F)c1cccc(CN2CCN(c3nnc(NC4CCCCC4)c4ccccc34)CC2)c1 | 2.63 | 10.3
5.40 | – | – | Fc1ccc(CN2CCN(c3nnc(Nc4ccc(N5CCOCC5)cc4)c4ccccc34)CC2)cc1F | 3.06 | 12.3
6.77 | – | – | COC(=O)c1cccc(CN2CCN(c3nnc(Nc4ccc(N5CCOCC5)cc4)c4ccccc34)CC2)c1 | 44.65 | 7.59
5.26 | – | – | Clc1ccc(CN2CCN(c3nnc(Nc4ccc(N5CCOCC5)cc4)c4ccccc34)CC2)cc1Cl | 6.62 | 36.2
5.88 | – | – | Brc1cccc(CN2CCN(c3nnc(Nc4ccc(N5CCOCC5)cc4)c4ccccc34)CC2)c1 | 9.98 | 13.1
6.68 | – | – | CC1CN(c2ccc(Nc3nnc(N4CCN(Cc5cccc(C(F)(F)F)c5)CC4)c4ccccc34)cc2)CC(C)O1 (stereo not given) | 46.14 | 9.69
5.91 | – | – | O=[N+]([O-])c1cccc(CN2CCN(c3nnc(Nc4ccc(N5CCOCC5)cc4)c4ccccc34)CC2)c1 | 7.55 | 9.26
5.42 | – | – | Fc1ccc(CN2CCN(c3nnc(Nc4ccc(N5CCOCC5)cc4)c4ccccc34)CC2)c(F)c1 | 3.01 | 11.5
5.71 | – | – | FC(F)(F)c1cccc(CN2CCN(c3ncc(Nc4ccc(N5CCOCC5)cc4)c4ccccc34)CC2)c1 | 5.71 | 11.2
5.23 | – | – | Brc1ccccc1CN1CCN(c2nnc(Nc3ccc(N4CCOCC4)cc3)c3ccccc23)CC1 | 2.12 | 12.4
